Nine compounds from ChEMBL document CHEMBL1268910, “Assessment of structurally diverse philanthotoxin analogues for inhibitory activity on ionotropic glutamate receptor subtypes: discovery of nanomolar, nonselective, and use-dependent antagonists” (J Med Chem, 2010) can be followed below.

Molecules are shown by their SMILES. Calls of active or inactive are those of the source. The rule behind the calls is not given here.

The subject of experiment [1] is Glutamate receptor ionotropic, AMPA 1 (GluA1i). The experiment is described as follows: Antagonist activity at GluR1 expressed in Xenopus laevis oocytes assessed as inhibition of glutamate-induced current at 0.1 uM at -60mV holding potential by two-electrode voltage-clamp electrophysiology. The conditions noted are these: Oocyte.
Experiment [2] addresses T1, Glutamate NMDA receptor; GRIN1/GRIN2A (Homo sapiens, UniProt Q05586+Q12879). Kind of experiment: Antagonist activity at NR1-1a/NR2A receptor expressed in Xenopus laevis oocytes assessed as inhibition of glutamate/glycine-induced current at -80mV holding potential by two-electrode voltage-clamp electrophysiology. It is filed as functional, cell-based. The conditions noted are these: Oocyte. Summed up:
(§1)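 Holding-potential dependence was measured in oocytes expressing GluA1i or GluN1/2A at -40, -60 and -80 mV by two-electrode voltage clamp. One fixed toxin concentration, chosen from the -60 mV concentration-response data, was co-applied with 100 μM glutamate (GluA1i) or with glutamate plus glycine at 100 μM each (GluN1/2A). The read-out was the reduction in receptor current.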
For orientation: Two-electrode voltage clamp holds a large cell at a set potential and records current.

Experiment [3] concerns Glutamate receptor ionotropic, AMPA 1 (GluA1i). Kind of experiment: Antagonist activity at GluR1 expressed in Xenopus laevis oocytes assessed as inhibition of glutamate-induced current at -40mV holding potential by two-electrode voltage-clamp electrophysiology. The conditions noted are these: Oocyte.
Experiment [4] has the same test system. The experiment is described as follows: Antagonist activity at GluR1 expressed in Xenopus laevis oocytes assessed as inhibition of glutamate-induced current at -80mV holding potential by two-electrode voltage-clamp electrophysiology. As to conditions: Oocyte.
Experiment [5] deals with T1, Glutamate NMDA receptor; GRIN1/GRIN2A. The experiment is described as follows: Antagonist activity at NR1-1a/NR2A receptor expressed in Xenopus laevis oocytes assessed as inhibition of glutamate/glycine-induced current at -40mV holding potential by two-electrode voltage-clamp electrophysiology. The format is functional, cell-based. The conditions noted are these: Oocyte. In short, it runs like this: as §1

Experiment [6] in a line: Selectivity ratio of IC50 for NR1-1a/NR2A receptor to IC50 for GluR1.
Experiment [7] concerns the target T1, Glutamate NMDA receptor; GRIN1/GRIN2A. Kind of experiment: Antagonist activity at NR1-1a/NR2A receptor expressed in Xenopus laevis oocytes assessed as inhibition of glutamate/glycine-induced current at -60mV holding potential by two-electrode voltage-clamp electrophysiology. The format is functional, cell-based, Oocyte. Summed up:
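Two-electrode voltage clamp at -60 mV holding potential on Xenopus oocytes expressing homomeric GluA1i or heteromeric GluN1/2A. Antagonist was co-applied with agonist: 100 μM glutamate for GluA1i, and 100 μM glutamate plus 100 μM glycine for GluN1/2A. IC50 came from concentration-inhibition curves of normalized currents (n = 3). The error term is given as the % difference between the IC50 and antilog(logIC50 + SEM).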

The target is the same in experiment [8]. Kind of experiment: Antagonist activity at NR1-1a/NR2A receptor expressed in Xenopus laevis oocytes assessed as inhibition of glutamate/glycine-induced current at 10 uM at -60mV holding potential by two-electrode voltage-clamp electrophysiology. As to conditions: Oocyte. The format is functional, cell-based. Summed up:
(§2)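 Single-concentration screen at 0.1 and 10 μM by two-electrode voltage clamp (-60 mV) in Xenopus oocytes. Toxin was co-applied with 100 μM glutamate (GluA1i) or with 100 μM glutamate plus 100 μM glycine (GluN1/2A). Percent inhibition was taken from the decrease in agonist-evoked current.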

For experiment [9] the target is unchanged. Kind of experiment: Antagonist activity at NR1-1a/NR2A receptor expressed in Xenopus laevis oocytes assessed as inhibition of glutamate/glycine-induced current at 0.1 uM at -60mV holding potential by two-electrode voltage-clamp electrophysiology. The conditions noted are these: Oocyte. It is filed as functional, cell-based. In short, it runs like this: as §2

What is called inhibition is the change of the read-out against control, counted positive when it falls. The IC50 is the concentration that inhibits the measured activity by half. As to `CCCC(=O)N[C@@H](CC1CCCCC1)C(=O)NCCCNCCCCNCCCN`, the inhibition in [1] turned out to be 35%. For the same compound, the inhibition entry in experiment [2], in experiment [3], in experiment [4] and in [5] was “Active” in each case. Besides, the Ratio IC50 in experiment [6] was 137. For the same compound, the IC50 in experiment [7] came out at 4380 nM.
As for `NCCCNCCCCNCCCNC(=O)[C@H](CC1CCCCC1)NC(=O)Cc1cccc2ccccc12`, the figures for the inhibition in experiment [1], in [8] and in experiment [9] were 35%, 92% and 63%, respectively. The inhibition result in experiment [2], in experiment [3], in [4] and in experiment [5] was “Active” in each case. In experiment [6], the Ratio IC50 is 1. In [7], the half-inhibitory concentration (IC50) came to 47 nM.
As to `NCCCNCCCCNCCCNC(=O)[C@H](CC1CCCCC1)NC(=O)C1CC1`, the inhibition entry in experiment [2] and in [5] was “Active” each time. In addition, the half-inhibitory concentration (IC50) in experiment [7] amounted to 2570 nM.
As to `NCCCNCCCCNCCCNC(=O)[C@H](CCCNC(=O)Cc1ccccc1)NC(=O)C1CCCCC1`, the inhibition in experiment [1] was 35%. For the same compound, the half-maximal inhibitory concentration (IC50) in experiment [7] worked out at 1030 nM.
Regarding `NCCCNCCCCNCCCNC(=O)[C@H](CC1CCCCC1)NC(=O)CC12CC3CC(CC(C3)C1)C2`, the inhibition in [1] stood at 35%. Further, the inhibition entry in [2], in [3], in experiment [4] and in [5] was “Active” throughout. The Ratio IC50 in experiment [6] was 8. The IC50 in experiment [7] was 794 nM.
Consider `NCCCNCCCCNCCCNC(=O)[C@H](CC1CCCCC1)NC(=O)c1ccc(-c2ccccc2)cc1`, for which the inhibition in experiment [1] is 35%. The inhibition entry in experiment [2], in experiment [3], in [4] and in [5] was “Active” each time. Moreover, the Ratio IC50 in experiment [6] was found to be 17. Further, in experiment [7], the IC50 turned out to be 1450 nM.
For `NCCCNCCCCNCCCNC(=O)[C@H](CC1CCCCC1)NC(=O)C1CCCCC1`, the inhibition in experiment [1] was 35%. Further, the inhibition entry in experiment [2], in [3], in experiment [4] and in experiment [5] was “Active” throughout. Also, in experiment [6], the Ratio IC50 was 31. Moreover, the IC50 in experiment [7] is 656 nM.
In the case of `CCCC(=O)N[C@@H](Cc1ccc(O)cc1)C(=O)NCCCNCCCCNCCCN` [PHILANTHOTOXIN 343], the inhibition result in experiment [2] and in experiment [5] was “Active” throughout. The inhibition in [8] worked out at 61%; in experiment [9], 9%. For the same compound, in experiment [7], the half-maximal inhibitory concentration (IC50) stood at 2740 nM.
As to `NCCCNCCCCNCCCNC(=O)[C@H](CNC(=O)Cc1ccccc1)NC(=O)C1CCCCC1`, the inhibition in experiment [1] stood at 35%. The IC50 in experiment [7] was determined as 2810 nM.
